Assay [1] concerns the target Melanocortin receptor 4 (Mus musculus) (UniProt P56450). The assay can be described thus: Agonist activity at mouse MC4R expressed in HEK293 cells assessed as induction of intracellular cAMP accumulation after 2 hrs by AlphaScreen assay. It counts as functional, cell-based. A digest of the protocol:
(§1)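 Stable HEK293 lines (G418 selection) carrying the receptor in pcDNA3, detached with Versene and resuspended in HBSS stimulation buffer containing 0.5 mM IBMX, 5 mM HEPES, 0.1% BSA, pH 7.4, with anti-cAMP acceptor beads; 10,000 cells/well. Ligand 10^-13 to 10^-4 M final, 2 h at room temperature in the dark, then donor beads in lysis buffer for 2 h. Duplicates, ≥3 experiments; curves normalized and flipped relative to controls.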

In assay [2] the target is T1, Melanocortin receptor 4 (Homo sapiens, UniProt P32245). Kind of assay: Agonist activity at human FLAG-tagged MC4R expressed in HTLA cells assessed as induction of beta-arrestin recruitment at 10 uM after 18 hrs by Presto-tango assay relative to NDP-MSH. The class given is cell-based. In a few lines: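 HTLA cells (HEK293 with tTA-luciferase reporter and β-arrestin2-TEV) transiently transfected by calcium phosphate with hMC4R PRESTO-Tango construct (4 µg/plate), held 15–24 h at 35 °C and 3% CO2, then plated at 20,000 cells/well in 1% dialyzed FBS. Ligands 10^-12 to 10^-5 M in HEPES/HBSS pH 7.4, 18 h at 37 °C; Bright-Glo luminescence. Duplicates, ≥3 experiments.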
T1 sequence (P32245 whole entry): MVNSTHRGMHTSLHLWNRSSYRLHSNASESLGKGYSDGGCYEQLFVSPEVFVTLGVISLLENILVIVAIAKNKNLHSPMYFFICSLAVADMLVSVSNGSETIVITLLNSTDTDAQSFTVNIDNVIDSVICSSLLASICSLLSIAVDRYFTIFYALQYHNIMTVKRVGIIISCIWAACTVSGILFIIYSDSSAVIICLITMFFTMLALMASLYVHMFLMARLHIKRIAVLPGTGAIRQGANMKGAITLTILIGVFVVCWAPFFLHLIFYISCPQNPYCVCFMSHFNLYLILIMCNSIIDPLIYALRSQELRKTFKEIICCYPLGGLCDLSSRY

Assay [3] deals with T1, Melanocortin receptor 4. Kind of assay: Selectivity ratio of EC50 for agonist activity at human FLAG-tagged MC4R expressed in HTLA cells assessed as induction of beta-arrestin recruitment to EC50 for agonist activity at human FLAG-tagged MC4R expressed in HEK293 cells assessed as induction of intracellular cAMP accumulation. It counts as functional, cell-based.
For assay [4], the target named is T1, Melanocortin receptor 4. Kind of assay: Antagonist activity at human FLAG-tagged MC4R expressed in HEK293 cells assessed as reduction in NDP-MSH-induced intracellular cAMP accumulation after 2 hrs by AlphaScreen assay. The class given is functional, cell-based. To be noted: read-out: pA2 (converted). A digest of the protocol:
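Stable hMC4R-Flag HEK293 cells in IBMX-containing HBSS stimulation buffer with AlphaScreen cAMP beads, 10,000 cells/well, stimulated 2 h at room temperature. Antagonist ligands tested dose-dependently against NDP-MSH stimulation; pA2 from Schild regression. Duplicate points, at least three independent experiments.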
For orientation: Changes in cAMP serve as a functional read-out for many G protein-coupled receptors.

Assay [5] addresses T1, Melanocortin receptor 4. The assay can be described thus: Agonist activity at human FLAG-tagged MC4R expressed in HEK293 cells assessed as induction of intracellular cAMP accumulation at 10 uM after 2 hrs by AlphaScreen assay relative to NDP-MSH. The class given is functional, cell-based. A digest of the protocol: as §1
Assay [6] has as its target Melanocortin receptor 4 (Mus musculus) (UniProt P56450). Kind of assay: Effect on protein-protein interaction of mouse Nano-Luc-tagged MC4R/mouse Halo-tagged MC4R homodimer expressed in HEK293 cells at 10^-9 to 10^-5 M up to 10 mins by BRET assay. The class given is cell-based.
For assay [7] the target is unchanged. The assay can be described thus: Decrease in protein-protein interaction of mouse Nano-Luc-tagged MC4R/mouse Halo-tagged MC4R homodimer expressed in HEK293 cells up to 10 mins by BRET assay. It counts as cell-based. On the technique in general: In BRET a luciferase serves as donor, and the signal depends on an acceptor being close.
In assay [8] the target is T1, Melanocortin receptor 4. Kind of assay: Agonist activity at human FLAG-tagged MC4R expressed in HEK293 cells assessed as induction of intracellular cAMP accumulation after 2 hrs by AlphaScreen assay. It counts as functional, cell-based.

Activity calls are given as the source filed them. The calls are words filed in the database; no cut-off is given here. Non-standard residues stand in square brackets, D forms with d. Residues, ends and D or L forms follow the SMILES beside them. d2Nal = N[C@H](Cc1ccc2ccccc2c1)C(=O)O

In general, EC50 refers to the concentration at which the effect is half-maximal.

Melanocortin receptor 4 (Mus musculus), sequence (P56450 whole entry): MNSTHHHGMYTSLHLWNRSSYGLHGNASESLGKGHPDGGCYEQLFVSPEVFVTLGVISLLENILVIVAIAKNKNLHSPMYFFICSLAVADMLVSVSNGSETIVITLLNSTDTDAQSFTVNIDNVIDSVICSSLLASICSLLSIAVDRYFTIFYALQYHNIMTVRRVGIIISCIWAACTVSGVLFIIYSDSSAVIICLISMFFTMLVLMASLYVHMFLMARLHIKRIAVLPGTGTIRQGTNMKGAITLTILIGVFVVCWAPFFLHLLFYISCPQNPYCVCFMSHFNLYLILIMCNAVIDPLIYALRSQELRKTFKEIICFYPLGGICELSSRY

`CC(=O)N[C@@H](Cc1cnc[nH]1)C(=O)N[C@H](Cc1ccccc1)C(=O)N[C@@H](CCCNC(=N)N)C(=O)N[C@@H](Cc1c[nH]c2ccccc12)C(=O)NCCCOCCOCCOCCCNC(=O)COCC(=O)N[C@@H](Cc1cnc[nH]1)C(=O)N[C@H](Cc1ccc2ccccc2c1)C(=O)N[C@@H](CCCNC(=N)N)C(=O)N[C@@H](Cc1c[nH]c2ccccc12)C(N)=O`: in assay [1], the result was Active. In addition, the Activity on Melanocortin receptor 4 [2] stood at 45%. Besides, the Ratio EC50 at Melanocortin receptor 4 [3] came out at 3000.

As for `CC(=O)N[C@@H](Cc1cnc[nH]1)C(=O)N[C@H](Cc1ccc2ccccc2c1)C(=O)N[C@@H](CCCNC(=N)N)C(=O)N[C@@H](Cc1c[nH]c2ccccc12)C(=O)N1CCC[C@H]1C(=O)NCC(=O)N1CCC[C@H]1C(=O)NCC(=O)N1CCC[C@H]1C(=O)NCC(=O)N1CCC[C@H]1C(=O)NCC(=O)N1CCC[C@H]1C(=O)NCC(=O)N1CCC[C@H]1C(=O)NCC(N)=O` (Ac-H[d2Nal]RWPGPGPGPGPGPG-NH2), the Kb at Melanocortin receptor 4 [4] is 52.5 nM. Besides, the Activity on Melanocortin receptor 4 [2] worked out at 30%; on Melanocortin receptor 4 [5], 55%.

`CC(=O)N[C@@H](Cc1cnc[nH]1)C(=O)N[C@H](Cc1ccc2ccccc2c1)C(=O)N[C@@H](CCCNC(=N)N)C(=O)N[C@@H](Cc1c[nH]c2ccccc12)C(=O)NCCCOCCOCCOCCCNC(=O)COCC(=O)N[C@@H](Cc1cnc[nH]1)C(=O)N[C@H](Cc1ccc2ccccc2c1)C(=O)N[C@@H](CCCNC(=N)N)C(=O)N[C@@H](Cc1c[nH]c2ccccc12)C(N)=O`: the Kb at Melanocortin receptor 4 [4] is 15.8 nM. The result in assay [1] and in assay [6] was inactive. The Activity on Melanocortin receptor 4 [2] came to 10%; at Melanocortin receptor 4 [5] it was 70%.

Take `N=C(N)NCCC[C@H](NC(=O)[C@@H](Cc1ccc2ccccc2c1)NC(=O)[C@H](Cc1cnc[nH]1)NC(=O)COCC(=O)NCCCOCCOCCOCCCN)C(=O)N[C@@H](Cc1c[nH]c2ccccc12)C(N)=O`: at Melanocortin receptor 4 [4], the Kb was 13.5 nM. For the same compound, the Activity at Melanocortin receptor 4 [2] was determined as 20%; at Melanocortin receptor 4 [5], 50%.

On to `CC(=O)N[C@@H](Cc1cnc[nH]1)C(=O)N[C@H](Cc1ccc2ccccc2c1)C(=O)N[C@@H](CCCNC(=N)N)C(=O)N[C@@H](Cc1c[nH]c2ccccc12)C(N)=O`, for which the Kb on Melanocortin receptor 4 [4] was 15.1 nM.

As to `CC(=O)N[C@@H](Cc1cnc[nH]1)C(=O)N[C@H](Cc1ccc2ccccc2c1)C(=O)N[C@@H](CCCNC(=N)N)C(=O)N[C@@H](Cc1c[nH]c2ccccc12)C(=O)NCCCOCCOCCOCCCNC(=O)COCC(N)=O`, the Kb at Melanocortin receptor 4 [4] was 7.59 nM. Also, the Activity on Melanocortin receptor 4 [2] was determined as 15%; at Melanocortin receptor 4 [5], 55%.

As to `CC(=O)N[C@@H](Cc1cnc[nH]1)C(=O)N[C@H](Cc1ccccc1)C(=O)N[C@@H](CCCNC(=N)N)C(=O)N[C@@H](Cc1c[nH]c2ccccc12)C(N)=O`, the outcome in assay [1] was Active. In addition, in assay [7], the Activity entry is “Dose-dependent effect”.

For the compound `CC(=O)N[C@@H](Cc1cnc[nH]1)C(=O)N[C@H](Cc1ccc2ccccc2c1)C(=O)N[C@@H](CCCNC(=N)N)C(=O)N[C@@H](Cc1c[nH]c2ccccc12)C(=O)N1CCC[C@H]1C(=O)NCC(=O)N1CCC[C@H]1C(=O)NCC(=O)N1CCC[C@H]1C(=O)NCC(=O)N1CCC[C@H]1C(=O)NCC(=O)N1CCC[C@H]1C(=O)NCC(=O)N1CCC[C@H]1C(=O)NCC(=O)N[C@@H](Cc1cnc[nH]1)C(=O)N[C@H](Cc1ccccc1)C(=O)N[C@@H](CCCNC(=N)N)C(=O)N[C@@H](Cc1c[nH]c2ccccc12)C(N)=O`, the Activity at Melanocortin receptor 4 [2] stood at 55%. Further, the Ratio EC50 at Melanocortin receptor 4 [3] was 3000.

Regarding `CC(=O)N[C@@H](Cc1cnc[nH]1)C(=O)N[C@H](Cc1ccc2ccccc2c1)C(=O)N[C@@H](CCCNC(=N)N)C(=O)N[C@@H](Cc1c[nH]c2ccccc12)C(=O)NCCCOCCOCCOCCCNC(=O)COCC(=O)NCCCOCCOCCOCCCNC(=O)COCC(=O)N[C@@H](Cc1cnc[nH]1)C(=O)N[C@H](Cc1ccccc1)C(=O)N[C@@H](CCCNC(=N)N)C(=O)N[C@@H](Cc1c[nH]c2ccccc12)C(N)=O`, at Melanocortin receptor 4 [8], the EC50 is 5.9 nM. For the same compound, the Activity at Melanocortin receptor 4 [2] was determined as 25%. For the same compound, the Ratio EC50 at Melanocortin receptor 4 [3] came out at 3000.

Take `CC(=O)N[C@@H](Cc1cnc[nH]1)C(=O)N[C@H](Cc1ccccc1)C(=O)N[C@@H](CCCNC(=N)N)C(=O)N[C@@H](Cc1c[nH]c2ccccc12)C(=O)NCCCOCCOCCOCCCNC(=O)COCC(=O)N[C@@H](Cc1cnc[nH]1)C(=O)N[C@H](Cc1ccccc1)C(=O)N[C@@H](CCCNC(=N)N)C(=O)N[C@@H](Cc1c[nH]c2ccccc12)C(N)=O`: the outcome in assay [1] was Active. Moreover, in assay [7], the Activity entry was “Dose-dependent effect”.

As for `CC(=O)N[C@@H](Cc1c[nH]cn1)C(=O)N[C@H](Cc1ccc2ccccc2c1)C(=O)N[C@@H](CCCN=C(N)N)C(=O)N[C@@H](Cc1c[nH]c2ccccc12)C(N)=O`, the result in assay [1] and in assay [6] was inactive. Besides, the results for the Activity at Melanocortin receptor 4 [2] and on Melanocortin receptor 4 [5] were 30% and 50%, respectively.

For `CC(=O)N[C@@H](Cc1cnc[nH]1)C(=O)N[C@H](Cc1ccc2ccccc2c1)C(=O)N[C@@H](CCCNC(=N)N)C(=O)N[C@@H](Cc1c[nH]c2ccccc12)C(=O)NCCCOCCOCCOCCCNC(=O)COCC(=O)N[C@@H](Cc1cnc[nH]1)C(=O)N[C@H](Cc1ccccc1)C(=O)N[C@@H](CCCNC(=N)N)C(=O)N[C@@H](Cc1c[nH]c2ccccc12)C(N)=O`, on Melanocortin receptor 4 [2], the Activity is 20%. Further, the Ratio EC50 at Melanocortin receptor 4 [3] amounted to 3000.

The values are drawn from ChEMBL document CHEMBL4308831, “Developing a Biased Unmatched Bivalent Ligand (BUmBL) Design Strategy to Target the GPCR Homodimer Allosteric Signaling (cAMP over β-Arrestin 2 Recruitment) Within the Melanocortin Receptors” (J Med Chem, 2018).
